Reference: paper PMC2605181 (Nature chemical biology, 2008)
“Also recorded” adds a separate entry of the source.

Assays:
ABHD6 = molecular target: T1, ABHD6 (Mus musculus, UniProt Q8R2Y0); experiment: Competitive ABPP; type: biochemical; details: for inhibition of ABHD6 by competitive ABPP: mouse brain membrane proteome, 30 min, Fig. 1b
T1 sequence (Q8R2Y0 1-336): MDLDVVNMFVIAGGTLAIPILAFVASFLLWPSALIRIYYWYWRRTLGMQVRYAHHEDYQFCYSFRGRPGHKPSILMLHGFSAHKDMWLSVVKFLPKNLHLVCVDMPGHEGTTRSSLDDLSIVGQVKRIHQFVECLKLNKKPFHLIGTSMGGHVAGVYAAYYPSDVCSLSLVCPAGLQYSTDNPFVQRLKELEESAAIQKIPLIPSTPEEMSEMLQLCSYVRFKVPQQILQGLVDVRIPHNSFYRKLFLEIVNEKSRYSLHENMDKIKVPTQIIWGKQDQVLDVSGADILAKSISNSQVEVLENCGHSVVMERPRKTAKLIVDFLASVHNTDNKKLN
Method in brief: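 Mouse brain membrane proteome at 1 mg ml-1 in PBS, preincubated with test compound (1 nM to 10 μM) for 30 min at 37°C, then FP-rhodamine (2 μM final) for 30 min at room temperature. Quenched in SDS loading buffer and boiled 5 min at 90°C. Run on SDS-PAGE with in-gel fluorescence scanning; DMSO-only proteome served as control.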

MAGL [1] = molecular target: T2, MAGL (Mus musculus, UniProt O35678); experiment: Competitive ABPP; type: biochemical; details: for inhibition of MAGL by competitive ABPP: 30 min
T2 sequence (O35678 1-303): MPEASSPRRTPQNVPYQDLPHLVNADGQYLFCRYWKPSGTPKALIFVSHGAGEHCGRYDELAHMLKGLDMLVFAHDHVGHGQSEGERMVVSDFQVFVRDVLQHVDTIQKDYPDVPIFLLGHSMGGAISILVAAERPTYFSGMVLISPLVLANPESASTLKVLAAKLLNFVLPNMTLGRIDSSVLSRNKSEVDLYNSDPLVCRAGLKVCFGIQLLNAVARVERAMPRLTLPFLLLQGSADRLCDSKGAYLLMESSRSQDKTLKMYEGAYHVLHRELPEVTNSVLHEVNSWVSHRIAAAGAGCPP

FAAH [2] = molecular target: T3, FAAH (Mus musculus, UniProt O08914); experiment: Competitive ABPP; type: biochemical; details: for inhibition of FAAH by competitive ABPP: mouse brain membrane proteome, 30 min, Fig. 1b
T3 sequence (O08914 1-579): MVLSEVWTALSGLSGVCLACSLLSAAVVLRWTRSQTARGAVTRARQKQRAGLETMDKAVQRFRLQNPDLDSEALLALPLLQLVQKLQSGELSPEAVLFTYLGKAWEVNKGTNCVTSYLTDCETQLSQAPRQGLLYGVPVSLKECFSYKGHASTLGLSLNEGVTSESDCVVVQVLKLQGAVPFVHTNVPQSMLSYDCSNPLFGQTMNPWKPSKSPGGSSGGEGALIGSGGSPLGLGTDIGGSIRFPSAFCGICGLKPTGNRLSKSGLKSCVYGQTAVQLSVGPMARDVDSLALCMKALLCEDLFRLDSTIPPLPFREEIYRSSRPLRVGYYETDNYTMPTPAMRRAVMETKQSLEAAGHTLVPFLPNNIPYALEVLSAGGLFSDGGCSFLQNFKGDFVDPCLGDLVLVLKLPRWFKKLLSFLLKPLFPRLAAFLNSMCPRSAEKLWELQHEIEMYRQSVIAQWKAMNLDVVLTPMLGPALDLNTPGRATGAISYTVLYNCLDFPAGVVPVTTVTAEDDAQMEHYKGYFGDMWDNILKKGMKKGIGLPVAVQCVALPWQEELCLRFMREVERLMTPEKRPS
Method in brief: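 Mouse brain membrane proteome (1 mg ml-1 in PBS) preincubated with test compound (1 nM to 10 μM) for 30 min at 37°C, then FP-rhodamine (2 μM final) for 30 min at room temperature, quenched, SDS-PAGE, in-gel fluorescence; DMSO control. kobs [I]-1: proteome with 0.01-15 μM for 10-40 min at 37°C, aliquots FP-rhodamine-labelled 2 min every 10 min; FAAH band density fit exponentially for pseudo-first-order constants.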

mice [3] = experiment: Acetic acid writhing; type: in vivo, mouse
Method in brief: (§1)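 Test compound was given in 4:1 v/v PEG300:Tween80 at 4 μl g-1: i.p. for tail immersion and acetic acid stretching; p.o. in PEG300 for formalin phase 1 (40 mg kg-1). Rimonabant was given in 18:1:1 saline:ethanol:alkamuls-620. Vehicle and rimonabant-pretreated groups were compared; mean ± SEM, n = 6-14 mice per group.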

mice [4] = experiment: Locomotor activity; type: in vivo, mouse
Method in brief: (§2)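 Measured as part of the cannabinoid tetrad test in mice. Test compound was dissolved in 4:1 v/v PEG300:Tween80 by vortexing, sonication and gentle heating, and given i.p. at 4 μl g-1 body weight; vehicle-only group as control. Rimonabant, where used, was given in 18:1:1 v/v/v saline:ethanol:alkamuls-620.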

mice [5] = experiment: Formalin test; type: in vivo, mouse
Method in brief: as §1

mice [6] = experiment: Rectal temperature; type: in vivo, mouse
Method in brief: as §2

mice [7] = experiment: Tail immersion test of acute thermal pain sensation; type: in vivo, mouse
Method in brief: as §1

MAGL [8] = details: cited from earlier work
[9] = cited from earlier work
CB2 receptors = CB2 receptors (Homo sapiens, UniProt P34972); experiment: CB2 receptor binding assay, CB2 transfected CHO cell membranes; details: JZL184 0.0005-5 µM
[10] = Time course of JZL184 in mouse brain; type: in vivo; details: C57Bl/6J
FAAH [11] = molecular target: T3, FAAH; experiment: FAAH activity of brain membranes from treated mice; type: in vivo
Method in brief: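 Male C57Bl/6J mice (6-8 weeks, 20-26 g) dosed i.p. in 4:1 v/v PEG300:Tween80, with vehicle-only controls. Killed by decapitation under isoflurane 0.5-24 h later; brain hemisected and flash frozen, one half used for membrane proteomes. FAAH activity measured by gel competitive ABPP, FP-biotin ABPP-MudPIT and LC-MS oleamide hydrolysis. Means ± SEM, n = 3-5 mice per group.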

CB1 receptors = experiment: CB1 receptor binding assay, cerebellar membranes; details: JZL184 0.001-10 µM
mice [12] = experiment: Catalepsy bar test and overt behaviour; type: in vivo, mouse
Method in brief: as §2

[13] = tested on: interstitial brain levels of 2-AG and AEA; experiment: In vivo microdialysis, nucleus accumbens, neuronal depolarization; design: species or system mouse; details: 10 mg kg^-1 i.p.
Method in brief: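 Male C57Bl/6 mice received test compound at t = -60 min. Dialysate was sampled from nucleus accumbens. Depolarization was by perfusion with high potassium/calcium artificial CSF at t = 0-90 min. […] Mean ± SEM; n = 8 treated, 6 vehicle.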

brain serine hydrolases = experiment: Other brain serine hydrolase activities from treated mice; type: in vivo, mouse; details: 16 mg kg^-1, 4 h
Method in brief: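 Male C57Bl/6J mice (6-8 weeks, 20-26 g) given 16 mg kg-1 i.p. in 4:1 v/v PEG300:Tween80 or vehicle alone. At 4 h, killed by decapitation under isoflurane; brain half flash frozen for protein work. Brain membrane proteomes underwent competitive ABPP with the biotinylated FP probe, then MudPIT identification of serine hydrolase activities relative to vehicle. n = 3-5 mice per group.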

[14] = tested on: brain levels of 2-AG, arachidonic acid, NAEs, MAGs; experiment: Measurement of brain lipids in treated mice; type: in vivo, mouse
MAGL [15] = molecular target: T2, MAGL; experiment: MAGL activity of brain membranes from treated mice; type: in vivo; details: 16 mg kg^-1 i.p., 4 h
[16] = mouse brain membrane proteome, Fig. 1b
[17] = rimonabant 3 mg kg^-1 pre-treatment
[18] = 16 mg kg^-1 i.p., wild-type / CB1+/+ mice
[19] = brain membrane proteome, FP-rhodamine labeling

CB2 receptors, sequence (P34972 whole entry): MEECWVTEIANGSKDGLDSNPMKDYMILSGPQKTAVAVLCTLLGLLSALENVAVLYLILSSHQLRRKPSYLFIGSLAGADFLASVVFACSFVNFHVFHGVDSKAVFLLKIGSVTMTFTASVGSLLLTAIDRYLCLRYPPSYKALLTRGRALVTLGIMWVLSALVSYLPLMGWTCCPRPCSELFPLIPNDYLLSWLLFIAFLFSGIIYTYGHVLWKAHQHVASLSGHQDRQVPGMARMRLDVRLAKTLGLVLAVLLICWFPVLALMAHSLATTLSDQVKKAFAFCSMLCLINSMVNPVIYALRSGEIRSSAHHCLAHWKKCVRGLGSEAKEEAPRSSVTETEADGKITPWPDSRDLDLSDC

COc1ccc(C(c2ccc(OC)cc2)N2CCN(C(=O)Oc3ccc([N+](=O)[O-])cc3)CC2)cc1 [WWL162]
inhibition of ABHD6 by competitive ABPP (ABHD6): preserve potency | inhibition of MAGL by competitive ABPP (MAGL [1]; [16]): preserve potency | inhibition of FAAH by competitive ABPP (FAAH [2]): greatly reducing activity for FAAH

O=C(Oc1ccc([N+](=O)[O-])cc1)N1CCN(C(c2ccc(F)cc2)c2ccc(F)cc2)CC1 [WWL152]
inhibition of ABHD6 by competitive ABPP (ABHD6): preserve potency | inhibition of MAGL by competitive ABPP (MAGL [1]; [16]): preserve potency | inhibition of FAAH by competitive ABPP (FAAH [2]): greatly reducing activity for FAAH

Cc1c(C(=O)NN2CCCCC2)nn(-c2ccc(Cl)cc2Cl)c1-c1ccc(Cl)cc1 [rimonabant, reference compound]
blockade of JZL184 effect in acetic acid writhing test (mice [3]; [17]): blocked | effect of rimonabant on its own on movement (mice [4]; rimonabant 3 mg kg^-1): significant reductions in movement | blockade of JZL184-induced immobility (mice [4]; [17]): partial blockade | blockade of JZL184 effect in formalin test (mice [5]; [17]): blocked | blockade of hypothermic effect of JZL184 (mice [6]; [17]): completely blocked | blockade of JZL184 effect in tail immersion test (mice [7]; [17]): blocked

CCCCC/C=C\C/C=C\C/C=C\C/C=C\CCCCN1C(=O)C=CC1=O [NAM]
selectivity for MAGL over FAAH and other serine hydrolases (MAGL [8]): some selectivity | potentiation of pharmacological effects of 2-AG in vivo [9]: potentiate the pharmacological effects of 2-AG

CN(Cc1cccc(-c2ccncc2)c1)C(=O)Oc1ccc([N+](=O)[O-])cc1 [WWL98]
inhibition of ABHD6 by competitive ABPP (ABHD6): inhibited | inhibition of MAGL by competitive ABPP (MAGL [1]; [16]): inhibited | inhibition of FAAH by competitive ABPP (FAAH [2]): inhibited

COc1ccc(C(O)(c2ccc(OC)cc2)C2CCN(C(=O)Oc3ccc([N+](=O)[O-])cc3)CC2)cc1 [JZL175]
selectivity for MAGL over FAAH and ABHD6 by competitive ABPP (MAGL [1]; [16]): exhibited selectivity for MAGL over both FAAH and ABHD6

O=C(Oc1ccc([N+](=O)[O-])cc1)N1CCC(C(O)(c2ccc3c(c2)OCO3)c2ccc3c(c2)OCO3)CC1 [JZL184]
concentration at which inhibition of ABHD6 is observed by competitive ABPP (ABHD6; 30 min preincubation): 10 µM | antinociception in acetic acid writhing test (mice [3]; 16 mg kg^-1, 2 h): significant analgesic activity; also recorded: antinociceptive effects | hypomotility in CB1^-/- mice (mice [4]; 16 mg kg^-1 i.p., CB1^-/- mice): did not produce significant hypomotility, hypothermia, or analgesia | hypomotility (mice [4]; [18]): hypomotility | antinociception in formalin test, phase 1 (mice [5]; 40 mg kg^-1 p.o.): antinociceptive effects | antinociception in formalin test, phase 2 (mice [5]; 40 mg kg^-1 p.o.): antinociceptive effects | analgesic activity in formalin test (mice [5]; text: 16 mg kg^-1, 2 h): significant analgesic activity | interaction with CB2 receptors (radioligand displacement) (CB2 receptors): did not interact | half-life [10]: ~7 h | inhibition of brain FAAH by ABPP-MudPIT (FAAH [11]; 16 mg kg^-1, 4 h): partial inhibition | brain FAAH blockade, maximum at any time point (FAAH [11]; 16 mg kg^-1 i.p., 0.5-24 h): ≤ 70% | blockade of MAGL activity by competitive ABPP (MAGL [1]; as low as 50 nM JZL184, 30 min preincubation): Near-complete blockade | kobs [I]^-1 for MAGL (MAGL [1]; [19]): 4400 M⁻¹ s⁻¹ | interaction with CB1 receptors (displacement of 3H-rimonabant) (CB1 receptors): did not interact | hypothermia in CB1^-/- mice (mice [6]; 16 mg kg^-1 i.p., CB1^-/- mice): did not produce significant hypomotility, hypothermia, or analgesia | hypothermia (mice [6]; [18]): significant hypothermia | catalepsy in the bar test (mice [12]; 16 mg kg^-1 i.p.): did not, however, induce catalepsy; also recorded: did not develop catalepsy | overt posture and appearance (spontaneous limb splaying) (mice [12]; JZL184-treated mice): appeared generally normal | baseline interstitial levels of 2-AG (before depolarization) ([13]; 1 h prior to depolarization): did not observe changes | interstitial brain levels of 2-AG following neuronal depolarization ([13]; nucleus accumbens): dramatically elevated | interstitial brain levels of AEA ([13]; nucleus accumbens): did not affect; also recorded: no significant alteration | antinociception in tail immersion test (mice [7]; 16 mg kg^-1 i.p., 2 h, wild-type / CB1+/+ mice): significant analgesic activity; also recorded: antinociceptive effects | effect on other brain serine hydrolases by ABPP-MudPIT (brain serine hydrolases): none of the other ∼40 brain serine hydrolases profiled by ABPP-MudPIT were significantly affected | elevation of brain 2-AG above control levels ([14]; 16 mg kg^-1 i.p., for at least 8 h): 7-9 fold | elevation of brain 2-AG (summary statement) ([14]; administration to mice): 8 fold | elevation of brain 2-AG levels above baseline ([14]; higher doses (up to 40 mg kg^-1 i.p.), 4 h): 8-10 fold | period for which elevated brain 2-AG levels were maintained ([14]; single dose): at least 8 h | blockade of brain MAGL activity (competitive ABPP, ABPP-MudPIT) (MAGL [15]): near-complete blockade | residual brain 2-AG hydrolysis activity (MAGL [15]): 15 % of control | concentration at which inhibition of FAAH is observed by competitive ABPP (FAAH [2]; 30 min preincubation): 10 µM | kobs [I]^-1 for FAAH (FAAH [2]; [19]): 13 M⁻¹ s⁻¹

NC(=O)c1cccc(-c2cccc(OC(=O)NC3CCCCC3)c2)c1 [URB597, reference compound]
brain FAAH activity (FAAH [11]; URB597 10 mg kg^-1 i.p.): completely inhibited | brain 2-AG or arachidonic acid levels ([14]; URB597 10 mg kg^-1 i.p.): without altering | brain anandamide and other NAEs ([14]; URB597 10 mg kg^-1 i.p.): significant elevations
